Experimental data as given in ChEMBL document CHEMBL3045526, “Tailoring the structure of aminobisphosphonates to target plant P5C reductase” (J Agric Food Chem, 2008).

Biological target: T1, Pyrroline-5-carboxylate reductase (Arabidopsis thaliana, UniProt P54904)
T1 sequence (P54904 whole entry): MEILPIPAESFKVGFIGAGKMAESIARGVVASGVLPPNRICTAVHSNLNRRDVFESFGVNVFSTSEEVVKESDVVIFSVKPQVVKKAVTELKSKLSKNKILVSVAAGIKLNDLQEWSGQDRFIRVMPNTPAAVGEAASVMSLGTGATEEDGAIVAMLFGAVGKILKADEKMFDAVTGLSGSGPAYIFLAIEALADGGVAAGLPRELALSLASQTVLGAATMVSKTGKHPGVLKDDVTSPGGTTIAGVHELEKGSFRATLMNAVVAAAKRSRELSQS
Assay: Inhibition of Arabidopsis thaliana P5C assessed as reduction in NADH oxidation incubated at 35 degC up to 10 min
Outline: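 P5C reductase partially purified from stationary-phase A. thaliana cultured cells. Forward reaction run in 100 mM Tris-HCl pH 8.0, 0.1 mM MgCl2, 2 mM DL-P5C, 0.25 mM NADH, with 0.15–0.20 nkat enzyme. A340 followed at 35 °C for up to 10 min against P5C-free blanks. Inhibitor final 5 µM–5 mM (pH 7.5–8.0), triplicate. IC50 by linear regression of % activity vs log concentration.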

With `O=P(O)(O)C(Nc1c(Cl)cccc1Cl)P(=O)(O)O` [2,6-DICHLOROPHENYLAMINOMETHYLENEBISPHOSPHONIC ACID] the IC50 was 0.112 mM.
With `O=P(O)(O)C(O)c1ccccc1Cl` (racemic) [(2-CHLOROPHENYL)(HYDROXY)METHYLPHOSPHONIC ACID] the IC50 was 7.1 mM.
`NC(c1ccc(Cl)cc1Cl)P(=O)(O)O` (racemic) [AMINO(2,4-DICHLOROPHENYL)METHYLPHOSPHONIC ACID] gave an IC50 of 8.2 mM.
`O=P(O)(O)C(Nc1cc(Cl)cc(Cl)c1)P(=O)(O)O` [(3,5-DICHLOROPHENYLAMINO)METHYLENEDIPHOSPHONIC ACID] gave an IC50 of 0.077 mM.
Work on `O=P(O)(O)C(Nc1ccc(Cl)c(Cl)c1)P(=O)(O)O` [3,4-DICHLOROPHENYLAMINOMETHYLENEBISPHOSPHONIC ACID] yielded an IC50 of 0.268 mM.
`COc1cccc(C(N)P(=O)(O)O)c1OC` (racemic) [AMINO(2,3-DIMETHOXYPHENYL)METHYLPHOSPHONIC ACID] was tested, and the IC50 was 16 mM.
In the case of `O=P(O)(O)C(O)c1cccc(Cl)c1Cl` (racemic) [(2,3-DICHLOROPHENYL)(HYDROXY)METHYLPHOSPHONIC ACID], the IC50 is reported as 4.9 mM.
In the case of `O=P(O)(O)C(Nc1ccc(Cl)cc1Cl)P(=O)(O)O` [2,4-DICHLOROPHENYLAMINOMETHYLENEBISPHOSPHONIC ACID], the IC50 is reported as 0.5 mM.
Compound `O=P(O)(O)C(Nc1cc(Cl)ccc1Cl)P(=O)(O)O` [2,5-DICHLOROPHENYLAMINOMETHYLENEBISPHOSPHONIC ACID] has an IC50 of 0.73 mM.
Compound `NC(c1ccccc1Br)P(=O)(O)O` (racemic) [AMINO(2-BROMOPHENYL)METHYLPHOSPHONIC ACID] has an IC50 of 63 mM.
For `O=P(O)(O)C(O)c1cccc(Cl)c1` (racemic) [(3-CHLOROPHENYL)(HYDROXY)METHYLPHOSPHONIC ACID], the IC50 was 5.1 mM.
Work on `NC(c1ccccc1Cl)P(=O)(O)O` (racemic) [AMINO(2-CHLOROPHENYL)METHYLPHOSPHONIC ACID] yielded an IC50 of 10.6 mM.
`NC(c1cccc(Cl)c1Cl)P(=O)(O)O` (racemic) [AMINO(2,3-DICHLOROPHENYL)METHYLPHOSPHONIC ACID] gave an IC50 of 4.6 mM.
`O=P(O)(O)C(O)c1ccc(Cl)cc1Cl` (racemic) [(2,4-DICHLOROPHENYL)(HYDROXY)METHYLPHOSPHONIC ACID] gave an IC50 of 5.8 mM.
`O=P(O)(O)C(O)c1ccc(Cl)c(Cl)c1` (racemic) [(3,4-DICHLOROPHENYL)(HYDROXY)METHYLPHOSPHONIC ACID] gave an IC50 of 1.4 mM.
Compound `NC(c1ccccc1F)P(=O)(O)O` (racemic) [AMINO(2-FLUOROPHENYL)METHYLPHOSPHONIC ACID] has an IC50 of 6.6 mM.
`O=P(O)(O)C(Nc1cccc(Cl)c1Cl)P(=O)(O)O` [2,3-DICHLOROPHENYLAMINOMETHYLENEBISPHOSPHONIC ACID] showed an IC50 of 0.102 mM.
Work on `O=P(O)(O)C(O)c1c(Cl)cccc1Cl` (racemic) [(2,6-DICHLOROPHENYL)(HYDROXY)METHYLPHOSPHONIC ACID] yielded an IC50 of 8.1 mM.
Work on `NC(c1cccc(Cl)c1)P(=O)(O)O` (racemic) [AMINO(3-CHLOROPHENYL)METHYLPHOSPHONIC ACID] yielded an IC50 of 35.6 mM.
`O=P(O)(O)C(Nc1ccc(Cl)cc1)P(=O)(O)O` [(4-CHLOROPHENYLAMINO)METHYLENEDIPHOSPHONIC ACID] was tested, and the IC50 was 0.86 mM.
Work on `O=P(O)(O)C(O)c1ccc(Cl)cc1` (racemic) [(4-CHLOROPHENYL)(HYDROXY)METHYLPHOSPHONIC ACID] yielded an IC50 of 45.5 mM.
